≈ marks a conversion by molar mass, not a printed value.
Legend:
[1] = target: Cytochrome P450 2E1 (Homo sapiens, UniProt P05181); test: Inhibition of CYP2E1 in human liver microsomes assessed as chlorzoxazone 6-hydroxylation after 20 mins by LC-MS/MS analysis; assay type: ADME
[2] = Kinetic solubility of the compound in phosphate buffered saline at pH 7.4 after 2 hrs by HPLC analysis; assay type: physicochemical; conditions: read-out: Kinetic_solubility
[3] = system: Plasmodium falciparum; test: Antiplasmodial activity against chloroquine-sensitive Plasmodium falciparum 3D7 after 24 hrs by [3H]hypoxanthine incorporation assay; assay type: functional, organism-based
How it was run: (§1)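 Antiplasmodial testing was done at the Swiss Tropical and Public Health Institute. Chloroquine, the reference drug, was tested as its diphosphate salt.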

[4] = system: Plasmodium falciparum; test: Antiplasmodial activity against chloroquine-resistant Plasmodium falciparum K1 after 24 hrs by [3H]hypoxanthine incorporation assay; assay type: functional, organism-based; how it was run: as §1
[5] = system: Plasmodium falciparum; test: Antiplasmodial activity against chloroquine-resistant Plasmodium falciparum W2 after 24 hrs by [3H]hypoxanthine incorporation assay; assay type: functional, organism-based; how it was run: as §1
[6] = system: CHO; test: Cytotoxicity against CHO cells; assay type: cell-based; conditions: Cricetulus griseus
[7] = system: Plasmodium falciparum; test: Resistance index, ratio of IC50 for chloroquine-resistant Plasmodium falciparum K1 to IC50 for chloroquine-sensitive Plasmodium falciparum 3D7; assay type: functional
[8] = target: T1, Cytochrome P450 2A6 (Homo sapiens, UniProt P11509); test: Inhibition of CYP2A6 in human liver microsomes assessed as coumarin 7-hydroxylation after 20 mins by LC-MS/MS analysis; assay type: ADME
T1 sequence (P11509 whole entry): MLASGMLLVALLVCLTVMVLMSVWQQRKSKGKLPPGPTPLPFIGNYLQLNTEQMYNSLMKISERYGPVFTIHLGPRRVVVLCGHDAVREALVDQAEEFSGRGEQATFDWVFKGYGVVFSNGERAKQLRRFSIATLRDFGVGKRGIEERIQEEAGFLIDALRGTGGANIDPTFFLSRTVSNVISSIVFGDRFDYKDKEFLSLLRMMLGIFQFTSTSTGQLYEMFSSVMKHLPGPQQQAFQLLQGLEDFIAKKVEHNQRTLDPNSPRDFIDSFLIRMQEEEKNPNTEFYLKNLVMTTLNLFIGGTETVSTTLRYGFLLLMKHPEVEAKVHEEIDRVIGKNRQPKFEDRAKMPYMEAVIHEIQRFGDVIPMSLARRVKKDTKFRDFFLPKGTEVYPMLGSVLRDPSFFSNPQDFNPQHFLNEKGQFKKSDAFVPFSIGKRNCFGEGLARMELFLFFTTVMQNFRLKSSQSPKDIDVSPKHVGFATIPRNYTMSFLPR

[9] = target: T2, Cytochrome P450 1A2 (Homo sapiens, UniProt P05177); test: Inhibition of CYP1A2 in human liver microsomes assessed as phenacetin O-deethylation after 20 mins by LC-MS/MS analysis; assay type: ADME
T2 sequence (P05177 whole entry): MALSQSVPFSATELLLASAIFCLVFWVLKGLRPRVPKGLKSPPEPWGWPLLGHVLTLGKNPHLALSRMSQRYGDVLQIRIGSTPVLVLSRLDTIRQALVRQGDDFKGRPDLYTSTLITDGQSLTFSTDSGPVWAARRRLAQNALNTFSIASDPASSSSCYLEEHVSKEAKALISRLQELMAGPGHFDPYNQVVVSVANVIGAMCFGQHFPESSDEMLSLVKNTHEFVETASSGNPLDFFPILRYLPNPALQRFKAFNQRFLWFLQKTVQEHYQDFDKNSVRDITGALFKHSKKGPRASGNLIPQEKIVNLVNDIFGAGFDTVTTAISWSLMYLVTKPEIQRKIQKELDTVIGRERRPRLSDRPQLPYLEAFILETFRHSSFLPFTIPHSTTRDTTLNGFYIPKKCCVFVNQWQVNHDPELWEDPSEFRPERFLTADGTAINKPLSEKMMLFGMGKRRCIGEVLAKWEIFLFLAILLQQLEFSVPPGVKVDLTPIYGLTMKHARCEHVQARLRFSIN

[10] = target: Cytochrome P450 2C9 (Homo sapiens, UniProt P11712); test: Inhibition of CYP2C9 in human liver microsomes assessed as diclofenac 4'-hydroxylation after 20 mins by LC-MS/MS analysis; assay type: ADME
[11] = target: T3, Cytochrome P450 2C8 (Homo sapiens, UniProt P10632); test: Inhibition of CYP2C8 in human liver microsomes assessed as paclitaxel 6alpha-hydroxylation after 20 mins by LC-MS/MS analysis; assay type: ADME
T3 sequence (P10632 whole entry): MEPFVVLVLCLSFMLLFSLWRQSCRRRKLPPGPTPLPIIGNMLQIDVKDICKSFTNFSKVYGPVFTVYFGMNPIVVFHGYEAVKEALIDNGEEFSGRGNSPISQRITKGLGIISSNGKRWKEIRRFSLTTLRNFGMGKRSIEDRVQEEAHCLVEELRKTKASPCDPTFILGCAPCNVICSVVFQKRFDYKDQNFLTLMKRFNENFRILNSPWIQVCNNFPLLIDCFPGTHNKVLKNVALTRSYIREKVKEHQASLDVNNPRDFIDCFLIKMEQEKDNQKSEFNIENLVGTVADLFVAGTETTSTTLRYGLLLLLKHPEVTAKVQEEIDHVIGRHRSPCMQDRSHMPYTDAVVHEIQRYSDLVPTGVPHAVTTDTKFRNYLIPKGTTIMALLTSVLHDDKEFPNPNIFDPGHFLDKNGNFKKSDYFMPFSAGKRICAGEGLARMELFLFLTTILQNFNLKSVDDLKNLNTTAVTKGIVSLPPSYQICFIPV

[12] = target: Cytochrome P450 2D6 (Homo sapiens, UniProt P10635); test: Inhibition of CYP2D6 in human liver microsomes assessed as bufuralol 1'-hydroxylation after 20 mins by LC-MS/MS analysis; assay type: ADME
[13] = target: Cytochrome P450 3A4 (Homo sapiens, UniProt P08684); test: Inhibition of CYP3A4 in human liver microsomes assessed as midazolam 1'-hydroxylation and testosterone 6beta-hydroxylation after 20 mins by LC-MS/MS analysis; assay type: ADME
[14] = Kinetic solubility of the compound in 0.01 M HCl at pH 2 after 2 hrs by HPLC analysis; assay type: physicochemical; conditions: read-out: Kinetic_solubility
[15] = target: T4, Cytochrome P450 2B6 (Homo sapiens, UniProt P20813); test: Inhibition of CYP2B6 in human liver microsomes assessed as bupropion hydroxylation after 20 mins by LC-MS/MS analysis; assay type: ADME
T4 sequence (P20813 whole entry): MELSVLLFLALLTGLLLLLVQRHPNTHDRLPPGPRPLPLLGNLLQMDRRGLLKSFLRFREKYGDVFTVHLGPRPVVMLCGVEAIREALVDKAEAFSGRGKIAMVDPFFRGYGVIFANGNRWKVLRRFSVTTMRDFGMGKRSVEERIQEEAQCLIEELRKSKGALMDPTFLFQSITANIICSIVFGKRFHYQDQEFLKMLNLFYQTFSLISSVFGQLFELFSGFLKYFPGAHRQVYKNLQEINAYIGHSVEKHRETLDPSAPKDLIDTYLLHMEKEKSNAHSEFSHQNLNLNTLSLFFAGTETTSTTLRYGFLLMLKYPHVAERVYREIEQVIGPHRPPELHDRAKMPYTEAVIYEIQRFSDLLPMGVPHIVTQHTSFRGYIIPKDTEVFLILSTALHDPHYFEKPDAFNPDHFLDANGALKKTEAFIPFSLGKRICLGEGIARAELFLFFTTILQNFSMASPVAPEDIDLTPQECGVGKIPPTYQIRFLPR

[16] = target: Cytochrome P450 2C19 (Homo sapiens, UniProt P33261); test: Inhibition of CYP2C19 in human liver microsomes assessed as S-mephenytoin 4'-hydroxylation after 20 mins by LC-MS/MS analysis; assay type: ADME
Chain of Cytochrome P450 2C19 (P33261 whole entry): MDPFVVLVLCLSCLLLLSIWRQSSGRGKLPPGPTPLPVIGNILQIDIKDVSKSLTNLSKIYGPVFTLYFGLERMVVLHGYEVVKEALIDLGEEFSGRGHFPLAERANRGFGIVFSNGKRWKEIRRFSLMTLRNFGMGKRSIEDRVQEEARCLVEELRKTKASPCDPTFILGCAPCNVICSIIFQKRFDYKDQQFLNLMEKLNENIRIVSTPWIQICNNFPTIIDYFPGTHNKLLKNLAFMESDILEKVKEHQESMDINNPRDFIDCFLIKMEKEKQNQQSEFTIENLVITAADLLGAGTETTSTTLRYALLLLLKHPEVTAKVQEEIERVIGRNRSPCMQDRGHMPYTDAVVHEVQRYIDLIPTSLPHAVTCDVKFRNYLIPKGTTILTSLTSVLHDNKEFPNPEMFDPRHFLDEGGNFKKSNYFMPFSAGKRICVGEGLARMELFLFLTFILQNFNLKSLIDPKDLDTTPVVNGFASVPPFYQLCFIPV

Chain of Cytochrome P450 2D6 (P10635 whole entry): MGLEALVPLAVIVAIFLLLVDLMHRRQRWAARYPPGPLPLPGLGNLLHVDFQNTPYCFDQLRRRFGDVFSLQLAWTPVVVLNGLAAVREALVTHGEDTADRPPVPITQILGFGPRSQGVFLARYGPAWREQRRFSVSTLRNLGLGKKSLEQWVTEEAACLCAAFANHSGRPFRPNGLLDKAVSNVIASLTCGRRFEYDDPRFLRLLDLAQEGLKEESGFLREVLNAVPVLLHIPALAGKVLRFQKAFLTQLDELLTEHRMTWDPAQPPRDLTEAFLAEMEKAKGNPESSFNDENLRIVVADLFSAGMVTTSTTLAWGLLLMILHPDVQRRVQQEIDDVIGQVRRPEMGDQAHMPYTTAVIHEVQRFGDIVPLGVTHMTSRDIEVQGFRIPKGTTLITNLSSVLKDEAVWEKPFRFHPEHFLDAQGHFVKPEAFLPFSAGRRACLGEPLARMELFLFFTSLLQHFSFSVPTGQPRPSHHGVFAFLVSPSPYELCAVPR
Chain of Cytochrome P450 3A4 (P08684 whole entry): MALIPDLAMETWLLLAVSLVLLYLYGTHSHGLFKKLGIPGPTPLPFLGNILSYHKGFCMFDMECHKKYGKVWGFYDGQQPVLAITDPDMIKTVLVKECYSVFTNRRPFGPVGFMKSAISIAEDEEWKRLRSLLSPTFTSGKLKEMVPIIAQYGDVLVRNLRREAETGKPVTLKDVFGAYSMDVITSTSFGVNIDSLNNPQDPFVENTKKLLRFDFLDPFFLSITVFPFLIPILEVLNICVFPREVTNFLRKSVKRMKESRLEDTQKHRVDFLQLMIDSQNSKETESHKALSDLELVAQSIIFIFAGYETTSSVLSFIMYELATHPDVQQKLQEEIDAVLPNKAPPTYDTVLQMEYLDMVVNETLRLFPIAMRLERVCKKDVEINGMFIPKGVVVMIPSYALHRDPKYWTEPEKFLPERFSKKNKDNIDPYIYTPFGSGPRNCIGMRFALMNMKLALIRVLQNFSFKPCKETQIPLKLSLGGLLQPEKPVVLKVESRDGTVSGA
Chain of Cytochrome P450 2C9 (P11712 whole entry): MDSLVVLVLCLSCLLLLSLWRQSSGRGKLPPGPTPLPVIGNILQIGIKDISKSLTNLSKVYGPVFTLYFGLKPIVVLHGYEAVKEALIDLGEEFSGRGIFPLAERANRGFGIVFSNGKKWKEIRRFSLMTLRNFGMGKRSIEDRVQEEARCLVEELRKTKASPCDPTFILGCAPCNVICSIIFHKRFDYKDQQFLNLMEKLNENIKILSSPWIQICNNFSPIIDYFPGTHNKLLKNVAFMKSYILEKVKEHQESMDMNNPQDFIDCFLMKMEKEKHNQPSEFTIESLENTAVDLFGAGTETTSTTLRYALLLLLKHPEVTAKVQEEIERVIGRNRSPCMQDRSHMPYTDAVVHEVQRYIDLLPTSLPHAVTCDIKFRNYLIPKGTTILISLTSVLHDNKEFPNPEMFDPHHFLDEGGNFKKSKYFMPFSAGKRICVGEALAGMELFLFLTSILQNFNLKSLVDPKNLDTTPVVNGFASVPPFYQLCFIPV
Chain of Cytochrome P450 2E1 (P05181 whole entry): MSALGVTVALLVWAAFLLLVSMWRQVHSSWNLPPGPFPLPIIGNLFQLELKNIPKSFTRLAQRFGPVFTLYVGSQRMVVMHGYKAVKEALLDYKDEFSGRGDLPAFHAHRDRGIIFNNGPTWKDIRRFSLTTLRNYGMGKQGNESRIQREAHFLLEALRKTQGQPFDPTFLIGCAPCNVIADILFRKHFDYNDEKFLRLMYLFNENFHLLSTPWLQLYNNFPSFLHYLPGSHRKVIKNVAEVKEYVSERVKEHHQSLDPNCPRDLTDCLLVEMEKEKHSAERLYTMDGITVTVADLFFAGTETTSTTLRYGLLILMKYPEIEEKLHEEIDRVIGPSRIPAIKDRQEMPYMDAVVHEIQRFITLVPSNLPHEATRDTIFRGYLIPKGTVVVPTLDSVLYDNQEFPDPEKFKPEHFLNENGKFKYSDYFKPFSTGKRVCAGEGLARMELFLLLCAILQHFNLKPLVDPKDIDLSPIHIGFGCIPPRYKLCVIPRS

Cc1ccc(C(NCCNc2ccnc3cc(Cl)ccc23)c2nnnn2C(C)(C)C)cc1 (stereo unspecified)
IC50 [1]: > 20 µM
solubility kinetic at 2 h [2]: 39.6 µM (≈ 17.8 µg/mL)
IC50 [3]: 0.001 µM
IC50 [4]: 0.002 µM
IC50 [5]: 0.0311 µM
IC50 [6]: 185 µM
Ratio IC50 [7]: 2
IC50 [8]: > 20 µM
IC50 [9]: > 20 µM
IC50 [10]: 10.3 µM
IC50 [11]: 3.98 µM
IC50 [12]: 9.88 µM
IC50 [13]: 0.17 µM
solubility kinetic at 2 h [14]: 127 µM (≈ 57.1 µg/mL)
IC50 [15]: > 20 µM
IC50 [16]: > 20 µM
